For data set [1], the system named is HUVEC. Put plainly: Antiangiogenic activity in HUVEC assessed as inhibition of VEGF-induced capillary tube formation after 8 hrs by matrigel based inverted microscopic analysis. It counts as functional, cell-based. The conditions noted are these: Homo sapiens. A digest of the protocol:
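HUVECs treated with compound with or without VEGF (50 ng/mL) for 8 h. Intact tubes counted under a microscope, and IC50 calculated against control. Value is the mean IC50 from triplicate experiments.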

Data set [2] relates to HUVEC. The data set is described as follows: Growth inhibition of HUVEC after 24 hrs in presence of VEGF by MTT assay. It is filed as cell-based. As to conditions: Homo sapiens. An outline of the steps:
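HUVECs exposed to compound in the presence of VEGF (50 ng/mL) for 24 h, with growth read by MTT assay. Value is the mean IC50 from triplicate experiments.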
In general terms: Formazan colour is commonly taken as a measure of viable cells.

For data set [3], the system named is HUVEC. Put plainly: Inhibition of integrin in HUVEC assessed as decrease in VEGF-induced SRC/FAK phosphorylation pretreated for 30 mins followed by VEGF stimulation for 20 mins by Western blot analysis. As to conditions: Homo sapiens. It is filed as cell-based. An outline of the steps: (§1)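 HUVECs pretreated with various compound concentrations for 30 min, then stimulated with VEGF (50 ng/mL) for 20 min. Phosphoproteins detected by immunoblot, with β-actin as loading control.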

In data set [4] the target is Dual specificity mitogen-activated protein kinase kinase 1 (Homo sapiens) (UniProt Q02750). The data set is described as follows: Inhibition of human wild type partial length MEK1 (M1 to V393 residues) expressed in mammalian expression system at 10 uM by Kinomescan method relative to control. A digest of the protocol:
(§2)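 Compound tested at 10 μM in a KINOMEscan binding panel of 30 kinases. Activity taken from binding between each kinase and its corresponding ligand.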

The target in data set [5] is T1, Protein kinase C iota type (Homo sapiens) (UniProt P41743).
T1 sequence (whole entry): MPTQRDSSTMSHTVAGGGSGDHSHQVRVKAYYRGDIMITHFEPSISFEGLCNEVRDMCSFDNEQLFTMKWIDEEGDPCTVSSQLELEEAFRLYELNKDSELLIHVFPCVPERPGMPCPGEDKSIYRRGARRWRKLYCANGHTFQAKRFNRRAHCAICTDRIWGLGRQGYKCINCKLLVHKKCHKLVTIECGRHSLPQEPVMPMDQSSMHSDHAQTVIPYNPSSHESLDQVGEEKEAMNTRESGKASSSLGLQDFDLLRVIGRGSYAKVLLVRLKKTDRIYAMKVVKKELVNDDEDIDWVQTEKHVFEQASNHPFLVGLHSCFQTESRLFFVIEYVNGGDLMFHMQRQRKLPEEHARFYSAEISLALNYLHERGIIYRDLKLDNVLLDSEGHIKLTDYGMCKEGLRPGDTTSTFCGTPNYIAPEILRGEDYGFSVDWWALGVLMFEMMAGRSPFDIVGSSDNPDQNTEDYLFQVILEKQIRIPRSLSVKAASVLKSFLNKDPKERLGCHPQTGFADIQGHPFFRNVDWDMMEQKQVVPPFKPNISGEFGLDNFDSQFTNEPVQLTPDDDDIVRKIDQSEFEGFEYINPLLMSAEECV
The data set is described as follows: Inhibition of human wild type partial length PRKCI (H215 to V587 residues) expressed in mammalian expression system at 10 uM by Kinomescan method relative to control. A digest of the protocol:
as §2

A short description of data set [6]: Apparent permeability from apical to basolateral side in MDCK cells at 10 uM by LC-MS/MS analysis. It counts as ADME, cell-based, Canis lupus familiaris. The conditions noted are these: dog. An outline of the steps: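 Apparent permeability coefficient (Papp, A-B) measured across MDCK cell monolayers.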
The target in data set [7] is Vascular endothelial growth factor receptor 2 (Homo sapiens) (UniProt P35968). Put plainly: Inhibition of VEGFR2 in HUVEC assessed as decrease in VEGF-induced SRC phosphorylation pretreated for 30 mins followed by VEGF stimulation for 20 mins by Western blot analysis. It is filed as cell-based. An outline of the steps: as §1
Chain of Vascular endothelial growth factor receptor 2 (Homo sapiens) (P35968 whole entry): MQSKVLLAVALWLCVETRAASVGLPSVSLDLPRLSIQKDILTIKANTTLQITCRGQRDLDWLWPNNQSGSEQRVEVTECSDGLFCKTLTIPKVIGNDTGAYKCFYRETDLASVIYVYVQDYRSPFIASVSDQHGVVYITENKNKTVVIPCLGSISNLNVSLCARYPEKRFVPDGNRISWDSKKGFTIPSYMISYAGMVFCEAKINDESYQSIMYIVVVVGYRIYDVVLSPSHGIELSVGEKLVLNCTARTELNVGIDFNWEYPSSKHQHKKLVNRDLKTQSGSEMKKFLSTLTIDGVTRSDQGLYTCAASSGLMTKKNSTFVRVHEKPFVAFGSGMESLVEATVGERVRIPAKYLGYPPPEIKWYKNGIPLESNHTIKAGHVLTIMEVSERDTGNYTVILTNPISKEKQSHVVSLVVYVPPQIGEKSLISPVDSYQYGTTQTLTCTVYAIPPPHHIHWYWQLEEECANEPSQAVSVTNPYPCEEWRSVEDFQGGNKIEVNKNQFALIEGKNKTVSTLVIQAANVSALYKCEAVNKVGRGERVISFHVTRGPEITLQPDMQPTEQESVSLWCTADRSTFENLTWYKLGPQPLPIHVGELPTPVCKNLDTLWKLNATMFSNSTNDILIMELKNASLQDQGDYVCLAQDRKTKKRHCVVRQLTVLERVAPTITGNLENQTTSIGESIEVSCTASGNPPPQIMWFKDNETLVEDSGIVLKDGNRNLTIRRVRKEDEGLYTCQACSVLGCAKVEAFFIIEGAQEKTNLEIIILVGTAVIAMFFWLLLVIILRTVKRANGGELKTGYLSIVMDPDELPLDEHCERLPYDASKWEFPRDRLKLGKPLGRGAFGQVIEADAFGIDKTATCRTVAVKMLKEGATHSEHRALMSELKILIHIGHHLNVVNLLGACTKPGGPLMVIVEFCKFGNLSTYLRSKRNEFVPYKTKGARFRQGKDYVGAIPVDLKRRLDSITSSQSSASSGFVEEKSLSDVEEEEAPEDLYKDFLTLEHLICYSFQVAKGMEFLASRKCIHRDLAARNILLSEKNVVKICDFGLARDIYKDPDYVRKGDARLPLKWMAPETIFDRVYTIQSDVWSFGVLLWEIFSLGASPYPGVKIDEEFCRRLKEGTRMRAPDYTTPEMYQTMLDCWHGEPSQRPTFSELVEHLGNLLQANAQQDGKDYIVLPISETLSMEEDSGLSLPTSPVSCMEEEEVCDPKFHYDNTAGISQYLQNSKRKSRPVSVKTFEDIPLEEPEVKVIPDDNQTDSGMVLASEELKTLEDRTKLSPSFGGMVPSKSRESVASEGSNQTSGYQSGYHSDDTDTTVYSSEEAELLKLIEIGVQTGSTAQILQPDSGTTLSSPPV
A general note: Immunoblotting shows a protein as a band on a membrane.

The subject of data set [8] is HUVEC. Put plainly: Antimigratory activity in HUVEC after 24 hrs by inverted phase contrast light microscopic analysis. It is filed as functional, cell-based. As to conditions: Homo sapiens. A digest of the protocol: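 Migrated HUVECs counted and compared with VEGF-treated control groups. Statistics by ANOVA with Tukey's test, n = 3.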
Data set [9] deals with Vascular endothelial growth factor receptor 2 (Homo sapiens) (UniProt P35968). Put plainly: Inhibition of VEGF-induced VEGFR2 phosphorylation at Tyr1175 residues in HUVEC pretreated for 30 mins followed by VEGF stimulation for 20 mins by Western blot analysis. It is filed as cell-based. An outline of the steps:
as §1

A short description of data set [10]: Stability in human plasma assessed as parent compound remaining at 10 uM after 30 mins by LC-MS/MS analysis. It counts as ADME, cell-free. As to conditions: read-out: Stability. A digest of the protocol:
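Parent compound remaining after 30 min incubation in human plasma.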

Data set [11] is described as follows: Metabolic stability in human liver microsomes assessed as parent compound remaining at 1 uM preincubated for 5 mins followed by NADPH addition measured after 30 mins by LC-MS/MS analysis. It counts as ADME, microsome. The conditions noted are these: read-out: Stability. An outline of the steps:
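Parent compound remaining after 30 min incubation with human liver microsomes.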

The target in data set [12] is Vascular endothelial growth factor receptor 2 (Homo sapiens) (UniProt P35968). The data set is described as follows: Inhibition of VEGFR2 in HUVEC assessed as decrease in VEGF-induced eNOS phosphorylation at Ser1177 residues pretreated for 30 mins followed by VEGF stimulation for 20 mins by Western blot analysis. It counts as cell-based. An outline of the steps: as §1

Data set [13] deals with Casein kinase I isoform alpha (Homo sapiens) (UniProt P48729). Put plainly: Inhibition of human wild type partial length CSNK1A1 (M1 to L301 residues) expressed in mammalian expression system at 10 uM by Kinomescan method relative to control. An outline of the steps: as §2
Chain of Casein kinase I isoform alpha (Homo sapiens) (P48729 2-337 limits assumed): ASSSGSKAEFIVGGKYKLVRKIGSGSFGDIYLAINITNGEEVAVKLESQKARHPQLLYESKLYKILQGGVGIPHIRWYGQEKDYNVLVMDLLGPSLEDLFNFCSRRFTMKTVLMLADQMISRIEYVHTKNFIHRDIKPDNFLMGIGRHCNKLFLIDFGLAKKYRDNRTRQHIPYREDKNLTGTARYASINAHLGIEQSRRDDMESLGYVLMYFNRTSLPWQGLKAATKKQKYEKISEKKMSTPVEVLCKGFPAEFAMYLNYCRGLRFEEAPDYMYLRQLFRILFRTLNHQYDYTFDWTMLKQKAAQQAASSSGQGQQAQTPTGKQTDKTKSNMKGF
Data set [14] deals with Vascular endothelial growth factor receptor 2 (Homo sapiens) (UniProt P35968). Put plainly: Inhibition of VEGFR2 in HUVEC assessed as decrease in VEGF-induced AKT phosphorylation at Thr308 residues pretreated for 30 mins followed by VEGF stimulation for 20 mins by Western blot analysis. It is filed as cell-based. A digest of the protocol: as §1
Data set [15] shares this target. The data set is described as follows: Inhibition of VEGFR2 in HUVEC assessed as decrease in VEGF-induced PI3K phosphorylation at Tyr458 residues pretreated for 30 mins followed by VEGF stimulation for 20 mins by Western blot analysis. It counts as cell-based. An outline of the steps:
as §1

The species entered for data set [16] is Danio rerio. Put plainly: Toxicity in transgenic zebrafish flk:EGFP embryo model of DR-mimic hyaloid vessels in larval eye lenses measured 6 days post fertilization. It is filed as organism-based. As to conditions: in vivo, 144 h.
The target of data set [17] is Vascular endothelial growth factor receptor 2 (Homo sapiens) (UniProt P35968). Put plainly: Inhibition of VEGFR2 in HUVEC assessed as decrease in VEGF-induced AKT phosphorylation at […] residues pretreated for 30 mins followed by VEGF stimulation for 20 mins by Western blot analysis. It counts as cell-based. A digest of the protocol:
as §1

The species named for data set [18] is Danio rerio. Put plainly: Antiangiogenic activity in transgenic zebrafish flk:EGFP embryo model of DR-mimic hyaloid vessels in larval eye lenses assessed as inhibition of high glucose induced increase in hyaloid vessel diameter pretreated with glucose 3 days post fertilization for 3 days followed by compound addition measured 6 days post fertilization by fluorescence microscopy. It counts as functional, organism-based. An outline of the steps: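 Transgenic flk:EGFP zebrafish embryos at 3 dpf exposed to 130 mM glucose for 3 days to induce DR-mimic hyaloid vessels, with compound at varying concentrations. Hyaloid vessel diameter measured near the optic disc in isolated eye lenses; primary branch number compared with high-glucose controls. ANOVA with Tukey's test, n = 3.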

For data set [19], the target named is Vascular endothelial growth factor receptor 2 (Homo sapiens) (UniProt P35968). Put plainly: Inhibition of VEGFR2 in HUVEC assessed as decrease in VEGF-induced FAK phosphorylation at Tyr397 residues pretreated for 30 mins followed by VEGF stimulation for 20 mins by Western blot analysis. It is filed as cell-based. A digest of the protocol: as §1

Active and inactive are the calls of the source. The rule behind the calls is not given here.

Chain of Dual specificity mitogen-activated protein kinase kinase 1 (Homo sapiens) (Q02750 whole entry, the tested form may be a part): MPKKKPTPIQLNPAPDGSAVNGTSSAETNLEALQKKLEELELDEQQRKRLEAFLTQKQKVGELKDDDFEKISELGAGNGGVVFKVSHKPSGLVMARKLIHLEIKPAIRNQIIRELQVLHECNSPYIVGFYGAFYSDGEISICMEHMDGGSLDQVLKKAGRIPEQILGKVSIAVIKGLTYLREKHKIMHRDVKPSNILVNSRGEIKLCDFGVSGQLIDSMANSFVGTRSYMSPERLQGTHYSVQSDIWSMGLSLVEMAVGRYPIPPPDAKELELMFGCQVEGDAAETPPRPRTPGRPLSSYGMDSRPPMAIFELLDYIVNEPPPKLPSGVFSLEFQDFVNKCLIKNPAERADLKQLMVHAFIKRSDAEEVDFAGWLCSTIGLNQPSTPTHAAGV

Consider `CCc1ccc2nc(C(c3ccc(O)c(O)c3)n3cc(CCN(C)C)nn3)sc2c1` (configuration not stated), for which the results for the IC50 in the data set on HUVEC [1] and with HUVEC [2] were 3.04 µM and 37.3 µM, respectively.

As to `CCc1ccc2nc(C(c3ccc(OC)c(OC)c3)n3cc(CCNC4CCCC4)nn3)sc2c1` (configuration not stated), the values for the IC50 with HUVEC [1] and with HUVEC [2] were 1.02 µM and 19.4 µM, respectively.

`CCCNCCc1cn(C(c2ccc(OC)c(OC)c2)c2nc3ccc(CC)cc3s2)nn1` (configuration not stated): the IC50 (in general, the concentration that inhibits the measured activity by half) in the data set on HUVEC [1] is 1.39 µM; with HUVEC [2] it was 38.6 µM.

For the molecule `CCc1ccc2c(c1)OC(C(c1ccc(O)c(O)c1)n1cc(CCN(C)C)nn1)O2` (configuration not stated), the results for the IC50 in the data set with HUVEC [1] and in the data set on HUVEC [2] were 28 µM and 95.9 µM, respectively.

With `CCN(CC)CCNC(=O)c1c(C)[nH]c(/C=C2\C(=O)Nc3ccc(F)cc32)c1C` [SUNITINIB], the IC50 in the data set on HUVEC [1] is 0.546 µM; in the data set on HUVEC [2], 9.92 µM.

For the molecule `CCc1ccc2nc(C(c3ccc(OC)c(OC)c3)n3cc(CCN(C)C)nn3)sc2c1` (configuration not stated), the values for the IC50 with HUVEC [1] and in the data set with HUVEC [2] were 8.27 µM and 93.5 µM, respectively.

Regarding `CN(C)CCc1cn(C(c2ccc(O)c(O)c2)C2Oc3ccc(/C=C/OS(=O)(=O)O)cc3O2)cn1` (configuration not stated), the IC50 in the data set with HUVEC [1] is 42.8 µM; in the data set on HUVEC [2], > 100 µM.

Consider `CCc1ccc2cc(C(c3ccc(O)c(O)c3)n3cc(CCN(C)C)nn3)oc2c1` (configuration not stated), for which the IC50 in the data set with HUVEC [1] came out at 6.1 µM; in the data set with HUVEC [2], 22 µM.

`CCc1ccc2nc(C(c3ccc(OC)c(OC)c3)n3cc(CCN4CCCC4)nn3)sc2c1` (configuration not stated): the values for the half-maximal inhibitory concentration (IC50) in the data set on HUVEC [1] and in the data set on HUVEC [2] were 2.84 µM and 70.3 µM, respectively.

`CCc1ccc2nc(C(c3ccc(OC)c(OC)c3)n3cc(CCN4CCOCC4)nn3)sc2c1` (configuration not stated): the IC50 is 3.93 µM with HUVEC [1] and > 100 µM in the data set with HUVEC [2].

Turning to `CCc1ccc2nc(C(c3ccc(OC)c(OC)c3)n3cc(CCN4CCCCC4)nn3)sc2c1` (configuration not stated), the inhibition entry (in the data set on HUVEC [3]; in data set [7]; in data set [9]; in data set [12]; in [14]; in [15]) was “Active” each time. In addition, the inhibition result in [17] and in data set [19] was “Active” in each case. Moreover, the inhibition (as a rule, the relative decrease from the control value, in per cent) is > 40% in [4]; > 40% in [5]; “Dose-dependent effect” with HUVEC [1]; > 40% in [13]; “Dose-dependent effect” in the data set listed under Danio rerio [18]. Also, the 50% inhibitory concentration (IC50) with HUVEC [1] is 0.631 µM; in the data set with HUVEC [2] it was 47.5 µM. Besides, in [6], the Papp A→B (as a rule, how fast a substance crosses the layer from the apical side) at 10 µM is 11 ×10⁻⁶ cm/s. For the same molecule, the figures for the Activity entry with HUVEC [8] and in the data set filed under Danio rerio [16] were “Dose-dependent effect” and “Non-Toxic”, respectively. Also, in [10], the remaining at 0.5 h, 10 µM was determined as 95%. Also, the remaining at 0.5 h, 1 µM in data set [11] was 31%.

Turning to `CCc1ccc2nc(C(c3ccc(O)c(O)c3)n3cc(CCN(C)C)nn3)oc2c1` (configuration not stated), the IC50 in the data set on HUVEC [1] is > 20 µM; with HUVEC [2], > 100 µM.

These data come from ChEMBL document CHEMBL4130527, “New Scaffold for Angiogenesis Inhibitors Discovered by Targeted Chemical Transformations of Wondonin Natural Products” (ACS Med Chem Lett, 2017).
